{"data": "Measured values pooled from the literature", "observed": "metabolic stability", "note": "Compare with care: the assays were run in different laboratories."}
{"SMILES": "C[C@H]1COCCN1c1nc(NCc2cccnc2C(F)(F)F)c2cccnc2n1", "test system": "mouse, hepatocytes", "measurement": "hepatocyte CLint", "result": "8.9 µL/min/10⁶ cells"}
{"SMILES": "Cc1cc(Cl)c(Cl)cc1NC(=O)c1ccc(N2CCNCC2)c(C#N)c1", "test system": "CD-1 mouse, liver microsomes", "setting": "1 µM, 1 h, pH 7.4", "measurement": "scaled CLint", "result": "29 mL/min/kg"}
{"SMILES": "NC(=O)[C@@H]1CC(F)(F)CN1C(=O)c1ccc(N2CC(F)(F)C2)c(OCC2CC2)n1", "test system": "mouse, hepatocytes", "measurement": "hepatocyte CLint", "result": "59 µL/min/10⁶ cells"}
{"SMILES": "Cc1nc2c(=O)n(C)c(=O)nc-2n(C)n1", "test system": "mouse, liver microsomes", "measurement": "microsomal CLint", "result": "< 7.4 µL/min/mg"}
{"SMILES": "Cc1ccc(F)c2cc(C(=O)N[C@@H]3CCC[C@H](N4CC[C@H](N(C)S(C)(=O)=O)C4)C3)[nH]c12", "test system": "mouse, hepatocytes", "setting": "0.5 µM, 1 h", "measurement": "scaled CLint", "result": "721 mL/min/kg"}
{"SMILES": "Cc1ncc2n1-c1ccc(Cl)cc1C(c1ccccc1F)=NC2", "test system": "male CD-1 mouse, liver microsomes", "setting": "1 µM", "measurement": "microsomal CLint", "result": "> 250 µL/min/mg"}
{"SMILES": "Cc1nc([C@@](C)(CC2CC2)NC(=O)c2cc(OCC(F)(F)F)c(C3CC3)cn2)no1", "test system": "mouse, hepatocytes", "measurement": "hepatocyte CLint", "result": "27 µL/min/10⁶ cells"}
{"SMILES": "Cc1cc(C)nc(Nc2ncc(C(=O)NCCc3c(C)[nH]c4ccccc34)cn2)c1", "test system": "mouse, liver microsomes", "setting": "1 µM", "measurement": "microsomal CLint", "result": "148 µL/min/mg"}
